Assays:
[1] = molecular target: T1, Delta-type opioid receptor (Homo sapiens, UniProt P41143); assay: Binding affinity at human opioid receptor delta 1 was determined by using [3H]diprenorphine radioligand in CHO cell membranes at a concentration of 0.8 nM
Outline: (§1)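 Ki from competition binding with [3H]diprenorphine on membranes of CHO cells expressing the respective human opioid receptor; means of 2–3 independent determinations.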

Mu-type opioid receptor = Mu-type opioid receptor (Homo sapiens, UniProt P35372); assay: Binding affinity at human opioid receptor mu 1 was determined by using [3H]diprenorphine radioligand in CHO cell membranes at a concentration of 0.12 nM; outline: as §1
[2] = molecular target: Kappa-type opioid receptor (Homo sapiens, UniProt P41145); assay: Binding affinity at human opioid receptor kappa 1 was determined by using [3H]diprenorphine radioligand in CHO cell membranes at a concentration of 0.31 nM; outline: as §1
Nociceptin receptor [3] = molecular target: T2, Nociceptin receptor (Homo sapiens, UniProt P41146); assay: Binding affinity at human ORL1 receptor was determined by using [125I]nociceptin radioligand in Chinese hamster ovary (CHO) cell membranes at a concentration of 23 pM
Outline: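 Competition binding against [125I]Nociceptin on membranes of CHO cells expressing human ORL1; Ki derived; means of 2–3 independent determinations.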

Nociceptin receptor [4] = molecular target: T2, Nociceptin receptor; assay: Functional [35S]GTP-gamma-S, binding for human ORL1 receptor carried out in CHO cell membranes.; assay type: cell-based; conditions: filed as agonist
Outline: (§2)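 [35S]GTPγS binding on membranes of CHO cells expressing human ORL1, 1 h incubation before assay start. Agonist: raises [35S]GTPγS binding. Antagonist: no effect on basal binding but blocks the Nociceptin-induced rise.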

Nociceptin receptor [5] = molecular target: T2, Nociceptin receptor; assay: Compound was evaluated for functional [35S]GTP-gamma-S, binding for human ORL1 receptor carried out in CHO cell membranes; Compound acts as Agonist; assay type: cell-based; conditions: filed as agonist; outline: as §2
Nociceptin receptor [6] = molecular target: T2, Nociceptin receptor; assay: Concentration of compound that inhibits the binding of human ORL1 receptor in CHO cell membranes in the presence of [125I]nociceptin radioligand at a concentration of 10 uM
[7] = molecular target: T1, Delta-type opioid receptor; assay: Binding affinity at human Opioid receptor delta 1 was determined by using [3H]diprenorphine radioligand in CHO cell membranes at a concentration of 0.8 nM; outline: as §1
Nociceptin receptor [8] = molecular target: T2, Nociceptin receptor; assay: Compound was evaluated for functional [35S]GTP-gamma-S, binding for human ORL1 receptor carried out in CHO cell membranes; Compound acts as Antagonist; assay type: cell-based; conditions: filed as antagonist; outline: as §2

T1 sequence (P41143 whole entry): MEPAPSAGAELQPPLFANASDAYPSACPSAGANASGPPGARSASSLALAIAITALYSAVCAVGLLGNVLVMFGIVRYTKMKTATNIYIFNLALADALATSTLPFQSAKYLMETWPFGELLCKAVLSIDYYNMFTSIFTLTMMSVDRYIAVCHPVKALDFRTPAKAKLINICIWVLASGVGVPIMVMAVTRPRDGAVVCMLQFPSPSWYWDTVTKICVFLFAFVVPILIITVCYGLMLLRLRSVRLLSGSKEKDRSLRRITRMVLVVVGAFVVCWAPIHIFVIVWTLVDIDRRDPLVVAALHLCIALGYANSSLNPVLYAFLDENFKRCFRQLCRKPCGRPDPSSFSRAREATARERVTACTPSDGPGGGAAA
Mu-type opioid receptor, sequence (P35372 whole entry): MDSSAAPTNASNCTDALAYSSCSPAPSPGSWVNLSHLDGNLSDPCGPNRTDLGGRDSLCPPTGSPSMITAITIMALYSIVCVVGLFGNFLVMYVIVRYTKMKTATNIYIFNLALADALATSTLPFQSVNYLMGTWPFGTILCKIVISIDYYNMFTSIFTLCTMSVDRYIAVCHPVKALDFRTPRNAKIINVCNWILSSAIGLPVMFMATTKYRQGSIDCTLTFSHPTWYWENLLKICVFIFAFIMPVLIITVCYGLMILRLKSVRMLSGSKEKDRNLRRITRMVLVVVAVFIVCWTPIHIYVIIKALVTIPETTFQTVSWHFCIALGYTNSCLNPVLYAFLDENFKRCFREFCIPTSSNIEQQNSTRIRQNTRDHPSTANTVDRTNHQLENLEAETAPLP
T2 sequence (P41146 whole entry): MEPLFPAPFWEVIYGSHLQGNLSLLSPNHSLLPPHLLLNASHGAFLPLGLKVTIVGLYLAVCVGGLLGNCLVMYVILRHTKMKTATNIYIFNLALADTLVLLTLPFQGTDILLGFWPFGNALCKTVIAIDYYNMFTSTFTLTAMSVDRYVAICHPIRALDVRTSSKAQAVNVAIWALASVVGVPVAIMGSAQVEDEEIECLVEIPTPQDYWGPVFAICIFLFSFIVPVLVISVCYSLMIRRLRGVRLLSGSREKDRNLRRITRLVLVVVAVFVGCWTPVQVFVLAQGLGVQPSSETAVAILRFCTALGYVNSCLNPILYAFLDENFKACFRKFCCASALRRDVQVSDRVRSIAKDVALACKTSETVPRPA
Kappa-type opioid receptor, sequence (P41145 whole entry): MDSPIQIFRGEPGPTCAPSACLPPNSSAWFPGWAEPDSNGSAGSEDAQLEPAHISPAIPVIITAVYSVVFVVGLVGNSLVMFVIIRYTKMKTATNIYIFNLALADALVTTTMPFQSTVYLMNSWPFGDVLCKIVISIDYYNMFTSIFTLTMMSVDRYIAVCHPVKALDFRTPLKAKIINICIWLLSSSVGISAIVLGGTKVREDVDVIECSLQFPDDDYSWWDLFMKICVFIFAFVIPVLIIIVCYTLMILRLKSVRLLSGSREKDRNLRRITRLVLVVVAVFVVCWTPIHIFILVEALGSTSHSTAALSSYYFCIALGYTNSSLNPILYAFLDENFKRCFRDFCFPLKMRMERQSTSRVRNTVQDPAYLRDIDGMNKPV

| SMILES | Ki [1] [µM] | Ki (Mu-type opioid receptor) [µM] | Ki [2] [µM] | Ki (Nociceptin receptor [3]) [µM] | Activity (Nociceptin receptor [4]) | Activity (Nociceptin receptor [5]) | inhibition (Nociceptin receptor [6]) [%] | Ki [7] [µM] | Activity (Nociceptin receptor [8]) |
| --- | --- | --- | --- | --- | --- | --- | --- | --- | --- |
| CCC(c1ccccc1)N1CC[C@H]1[C@H](N)c1cccc(Cl)c1 (stereo not given in full) | 22.4 | 7.22 | 7.72 | 0.094 | Agonist | – | – | – | – |
| N[C@@H](c1ccc(Oc2ccccc2)cc1)[C@@H]1CCN1C(c1ccccc1)c1ccccc1 | 7.72 | 5.4 | 2.77 | 7.22 | – | – | – | – | – |
| N[C@H](c1cccc(Cl)c1)[C@@H]1CCN1C(c1ccc(Br)cc1)c1ccc(Br)cc1 | 4.99 | 2.5 | 1.48 | 2.53 | – | – | – | – | – |
| N[C@@H](c1cccc(C(F)(F)F)c1)[C@@H]1CCN1C(c1ccccc1)c1ccccc1 (stereo in doubt; (+\-)-1) [listing 1 of 2 here] | 6.09 | 1.97 | 1.63 | 0.031 | – | – | – | – | – |
| CCCCCC(c1ccccc1)N1CC[C@H]1[C@H](N)c1cccc(Cl)c1 (stereo not given in full) | 5.96 | 1.94 | 2.99 | 0.034 | – | – | – | – | – |
| N[C@H](c1cccc(Cl)c1)[C@@H]1CCN1C(c1cccc(C(F)(F)F)c1)c1cccc(C(F)(F)F)c1 | – | – | – | 2.59 | – | – | – | – | – |
| CCCCC(c1cc(F)cc(F)c1)N1CC[C@H]1[C@H](N)c1cccc(Cl)c1 (stereo not given in full) | 11.2 | 3.98 | 4.22 | 0.049 | – | Agonist | – | – | – |
| CCCCC(c1cc(F)cc(F)c1)N1CC[C@H]1[C@@H](N)c1cccc(Cl)c1 (stereo not given in full) | 9.37 | 5.55 | 6.49 | 0.347 | – | – | – | – | – |
| CCC(c1ccccc1)N1CC[C@H]1[C@@H](N)c1cccc(Cl)c1 (stereo not given in full) | 22.4 | 8.07 | 13.1 | 0.57 | – | – | – | – | – |
| CCCCC(c1cccc(F)c1)N1CC[C@H]1[C@@H](N)c1cccc(Cl)c1 (stereo not given in full) | 12.3 | 4.71 | 4.12 | 0.68 | – | – | – | – | – |
| CCCCC(c1ccccc1)N1CC[C@H]1[C@H](N)c1cccc(Cl)c1 (stereo not given in full) | 8.05 | 1.81 | 3.43 | 0.03 | Agonist | – | – | – | – |
| CCCCCC(c1ccccc1)N1CC[C@H]1[C@@H](N)c1cccc(Cl)c1 (stereo not given in full) | 7.58 | 2.15 | 3.91 | 0.772 | – | – | – | – | – |
| CCCCCCC(c1ccccc1)N1CC[C@H]1[C@@H](N)c1cccc(Cl)c1 (stereo not given in full) | 4.98 | 1.59 | 1.94 | 1.02 | – | – | – | – | – |
| N[C@H](c1cccc(Cl)c1)[C@@H]1CCN1C(c1ccc(Cl)cc1)c1ccc(Cl)cc1 | 5.01 | 3.45 | 3.25 | 3.22 | – | – | – | – | – |
| N[C@H](c1cccc(Cl)c1)[C@@H]1CCN1C(c1cccc(F)c1)c1cccc(F)c1 | 4.79 | 4.32 | 3.53 | 0.064 | Agonist | – | – | – | – |
| CCCCC(CCCC)N1CC[C@H]1[C@@H](N)c1cccc(Cl)c1 | 31.8 | 9.67 | 4.26 | 1.34 | – | – | – | – | – |
| N[C@H](c1cccc(Cl)c1)[C@@H]1CCN1C(c1cccc(Cl)c1)c1cccc(Cl)c1 | 2.71 | 7.16 | 6.04 | 0.42 | Agonist | – | – | – | – |
| Cc1cccc([C@H](N)[C@@H]2CCN2C(c2ccccc2)c2ccccc2)c1 | – | – | – | – | – | – | 3 | – | – |
| N[C@@H](c1cccc(C(F)(F)F)c1)[C@@H]1CCN1C(c1ccccc1)c1ccccc1 (stereo in doubt; (+)-1a) [listing 1 of 2 here] | – | – | – | – | Agonist | – | – | – | – |

| SMILES | Ki [1] [µM] | Ki (Mu-type opioid receptor) [µM] | Ki [2] [µM] | Ki (Nociceptin receptor [3]) [µM] | Activity (Nociceptin receptor [4]) | Activity (Nociceptin receptor [5]) | inhibition (Nociceptin receptor [6]) [%] | Ki [7] [µM] | Activity (Nociceptin receptor [8]) |
| --- | --- | --- | --- | --- | --- | --- | --- | --- | --- |
| Cc1ccc(C(c2ccc(C)cc2)N2CC[C@H]2[C@H](N)c2cccc(Cl)c2)cc1 | 5.01 | 0.801 | 1.84 | 1.14 | – | – | – | – | – |
| CCCCC(c1ccccc1)N1CC[C@H]1[C@@H](N)c1cccc(Cl)c1 (stereo not given in full) | 8.82 | 2.25 | 3.68 | 0.745 | – | – | – | – | – |
| Cc1ccc([C@H](N)[C@@H]2CCN2C(c2ccccc2)c2ccccc2)cc1F | 0.634 | 0.152 | 0.15 | 0.058 | Agonist | – | – | – | – |
| Cc1ccc([C@H](N)[C@@H]2CCN2C(c2ccccc2)c2ccccc2)cc1 | 1.86 | 0.488 | 0.66 | 0.094 | – | – | – | – | – |
| N[C@@H](c1cccc(F)c1)[C@@H]1CCN1C(c1ccccc1)c1ccccc1 | 2.92 | 1.77 | 0.997 | 0.191 | Agonist | – | – | – | – |
| COc1cccc([C@H](N)[C@@H]2CCN2C(c2ccccc2)c2ccccc2)c1 | – | – | – | – | – | – | 45 | – | – |
| CC(c1ccccc1)N1CC[C@H]1[C@@H](N)c1cccc(Cl)c1 (stereo not given in full) | 39.1 | 10.6 | 4.1 | 1.06 | – | – | – | – | – |
| N[C@H](c1cccc(C(F)(F)F)c1)[C@H]1CCN1C(c1ccccc1)c1ccccc1 | 3.31 | 0.516 | 0.641 | 0.014 | Agonist | – | – | – | – |
| N[C@H](c1cccc(Cl)c1)[C@@H]1CCN1C(c1ccc(F)cc1)c1ccc(F)cc1 | 7.43 | 2.18 | 2.24 | 0.684 | – | – | – | – | – |
| CCCC(c1ccccc1)N1CC[C@H]1[C@H](N)c1cccc(Cl)c1 (stereo not given in full) | 16.5 | 6.02 | 7.17 | 0.079 | Agonist | – | – | – | – |
| N[C@@H](c1cccc(C(F)(F)F)c1)[C@@H]1CCN1C(c1ccccc1)c1ccccc1 (stereo in doubt; (+\-)-1) [listing 2 of 2 here] | – | – | – | – | Agonist | – | – | – | – |
| COc1ccc([C@H](N)[C@@H]2CCN2C(c2ccccc2)c2ccccc2)cc1 | 2.92 | 0.865 | 1.34 | 0.198 | – | – | – | – | – |
| N[C@@H](c1cc(F)cc(F)c1)[C@@H]1CCN1C(c1ccccc1)c1ccccc1 | 9.53 | 4.25 | 4.01 | 0.105 | Agonist | – | – | – | – |
| CCCC(c1ccccc1)N1CC[C@H]1[C@@H](N)c1cccc(Cl)c1 (stereo not given in full) | 10.1 | 4.13 | 2.94 | 0.367 | – | – | – | – | – |
| N[C@@H](c1ccc(Cl)cc1)[C@@H]1CCN1C(c1ccccc1)c1ccccc1 | 1.44 | 0.586 | 0.607 | 0.152 | Agonist | – | – | – | – |
| N[C@@H](c1cccc(C(F)(F)F)c1)[C@@H]1CCN1C(c1ccccc1)c1ccccc1 (stereo in doubt; (+)-1a) [listing 2 of 2 here] | 11 | 6.09 | 3.57 | 0.236 | – | – | – | – | – |
| CCCCC(c1cccc(F)c1)N1CC[C@H]1[C@H](N)c1cccc(Cl)c1 (stereo not given in full) | 8.71 | 1.6 | 2.13 | 0.026 | Agonist | – | – | – | – |
| N[C@@H](c1cccc(Cl)c1)[C@@H]1CCN1C(c1ccccc1)c1ccccc1 | 8.34 | 1.65 | 1.23 | 0.037 | – | – | – | – | – |
| CCCCCCC(c1ccccc1)N1CC[C@H]1[C@H](N)c1cccc(Cl)c1 (stereo not given in full) | – | 1.49 | 2.86 | 0.185 | – | – | – | 3.91 | Antagonist |

Source: ChEMBL document CHEMBL1134945, “Synthesis and structure-activity relationships of aminoalkylazetidines as ORL1 receptor ligands” (Bioorg Med Chem Lett, 2002)
